Data on eight molecules can be found in ChEMBL document CHEMBL5223179, “Phenyl Dihydrouracil: An Alternative Cereblon Binder for PROTAC Design” (ACS Med Chem Lett, 2023).

Activity calls are given as the source filed them. The calls are words filed in the database; no cut-off is given here. Where only a bound is given, the exact number is not on record here.

For data set [1], the system named is KOPTK1. Description: Cytotoxicity against human KOPT-K1 cells incubated for 72 hrs by Celltiter-Glo assay. The data set is classed as functional. Particulars: for CC50: read-out: LC50 (the source's name). Put shortly: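 Human T-ALL KOPT-K1 cells treated with compounds for 72 h. Viability measured by CellTiter-Glo. LC50 fitted from dose-response data, reported as the mean of three independent experiments ± SD.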
A general note: Cellular ATP, detected with luciferase, serves as a proxy for viable cell number.

Data set [2] is described as follows: Metabolic stability in mouse liver microsomes assessed as half life measured upto 240 mins in presence of NADPH regenerating system by LC-MS/MS analysis. It counts as ADME, Microsome. Background: Liver microsomes are a subcellular fraction often used to study metabolism.
For data set [3], the target named is T1, Tyrosine-protein kinase Lck (Homo sapiens, UniProt P06239). Description: Induction of LCK degradation in human KOPT-K1 cells assessed as maximum degradation after 4 hrs by immunoblotting analysis relative to control. The data set is classed as cell-based. Put shortly:
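KOPT-K1 cells were treated with increasing concentrations of compound for 4 h. Endogenous LCK was assessed by immunoblot. Degradation was calculated from quantified band intensities, and DC50 from the average of three independent experiments.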
A general note: In western blotting, separated proteins are transferred to a membrane and probed.
Target sequence in this assay (P06239 2-509 limits assumed): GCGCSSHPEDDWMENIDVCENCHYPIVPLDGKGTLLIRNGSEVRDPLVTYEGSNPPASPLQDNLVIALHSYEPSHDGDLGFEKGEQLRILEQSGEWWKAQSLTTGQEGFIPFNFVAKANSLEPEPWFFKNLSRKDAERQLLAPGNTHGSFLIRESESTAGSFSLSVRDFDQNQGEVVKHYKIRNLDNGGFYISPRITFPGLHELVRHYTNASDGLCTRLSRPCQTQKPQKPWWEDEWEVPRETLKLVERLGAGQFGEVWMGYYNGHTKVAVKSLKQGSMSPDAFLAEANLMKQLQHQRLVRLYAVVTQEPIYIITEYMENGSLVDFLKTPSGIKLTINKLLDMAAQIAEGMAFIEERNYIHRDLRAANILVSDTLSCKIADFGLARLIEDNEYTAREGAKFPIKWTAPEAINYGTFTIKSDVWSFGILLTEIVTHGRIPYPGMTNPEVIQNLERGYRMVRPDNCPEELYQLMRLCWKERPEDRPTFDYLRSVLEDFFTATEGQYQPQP

Data set [4] concerns the target DNA-binding protein Ikaros (Homo sapiens) (UniProt Q13422). Kind of data set: Induction of IKZF1 degradation in human KOPT-K1 cells upto 100 nM incubated for 4 hrs by immunoblotting analysis. It counts as cell-based. Put shortly: (§1)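 KOPT-K1 cells were treated with compound at concentrations up to 100 nM. Endogenous GSPT1, IKZF1 and CK1α abundance was assessed by immunoblotting.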

Data set [5] in a line: Permeability in human Caco-2 cells after 2 hrs by UPLC/MS analysis. It counts as ADME, cell-based. Particulars: caco-2, 2 h.
Data set [6] addresses Eukaryotic peptide chain release factor GTP-binding subunit ERF3A (Homo sapiens) (UniProt P15170). Kind of data set: Induction of GSPT1 degradation in human KOPT-K1 cells upto 100 nM incubated for 4 hrs by immunoblotting analysis. It counts as cell-based. Put shortly: as §1
For data set [7], the system named is KOPTK1. Description: Cytotoxicity against human KOPT-K1 cells incubated for 24 hrs by Celltiter-Glo assay. The data set is classed as functional. Particulars: read-out: LC50 (the source's name). Put shortly: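 KOPT-K1 human T-ALL cells exposed to compound for 24 h. Viability read by CellTiter-Glo luminescence. LC50 derived from concentration-response curves.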

The nature of data set [8]: Metabolic stability in mouse liver microsomes assessed as clearance measured upto 240 mins in presence of NADPH regenerating system by LC-MS/MS analysis. The data set is classed as ADME, Microsome. Particulars: 4 h.
The target of data set [9] is Casein kinase I isoform alpha (Homo sapiens) (UniProt P48729). Kind of data set: Induction of CK1alpha degradation in human KOPT-K1 cells upto 100 nM incubated for 4 hrs by immunoblotting analysis. The data set is classed as cell-based. Put shortly:
as §1

Data set [10] concerns the target T1, Tyrosine-protein kinase Lck. Description: Induction of HiBiT-tagged LCK degradation in human KOPT-K1 cells after 4 hrs by microplate reader analysis. The data set is classed as cell-based.
Target sequence in this assay (P06239 whole entry): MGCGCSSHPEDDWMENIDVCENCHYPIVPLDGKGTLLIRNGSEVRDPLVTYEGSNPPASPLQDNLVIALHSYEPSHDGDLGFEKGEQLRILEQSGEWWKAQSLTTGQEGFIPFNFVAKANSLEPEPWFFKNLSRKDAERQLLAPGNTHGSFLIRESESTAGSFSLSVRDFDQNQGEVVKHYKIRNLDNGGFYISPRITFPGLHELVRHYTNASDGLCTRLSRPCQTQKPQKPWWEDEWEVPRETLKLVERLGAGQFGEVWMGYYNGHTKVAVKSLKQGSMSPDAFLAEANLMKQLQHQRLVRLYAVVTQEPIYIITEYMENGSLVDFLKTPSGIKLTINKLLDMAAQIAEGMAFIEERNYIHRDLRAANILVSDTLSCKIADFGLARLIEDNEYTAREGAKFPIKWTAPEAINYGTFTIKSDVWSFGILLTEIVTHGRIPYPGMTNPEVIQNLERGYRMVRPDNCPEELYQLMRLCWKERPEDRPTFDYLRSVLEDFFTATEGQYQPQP
For data set [11], the target named is Eukaryotic peptide chain release factor GTP-binding subunit ERF3A (Homo sapiens) (UniProt P15170). Kind of data set: Induction of HiBiT-tagged GSPT1 degradation in HEK293T cells upto 10 uM incubated for 4 hrs. It counts as cell-based. Put shortly:
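HiBiT-tagged GSPT1 in HEK293T cells was measured after compound exposure at concentrations up to 10 μM.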

A short description of data set [12]: Chemical stability of compound in human KOPT-K1 cell culture media assessed as half life incubated upto 48 hrs. It counts as physicochemical. Put shortly: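 Compound stability followed in KOPT-K1 cell culture medium over time; half-life derived from the remaining compound.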
The target of data set [13] is Protein cereblon/DNA damage-binding protein 1 (Homo sapiens, UniProt Q96SW2). Description: Displacement of Cy5-O-Len from 6His-tagged CRBN/DDB1 (unknown origin) incubated for 1 hr under dark condition by fluorescence polarization assay. The data set is classed as protein assay.
Chain of Protein cereblon/DNA damage-binding protein 1 (Q96SW2 whole entry): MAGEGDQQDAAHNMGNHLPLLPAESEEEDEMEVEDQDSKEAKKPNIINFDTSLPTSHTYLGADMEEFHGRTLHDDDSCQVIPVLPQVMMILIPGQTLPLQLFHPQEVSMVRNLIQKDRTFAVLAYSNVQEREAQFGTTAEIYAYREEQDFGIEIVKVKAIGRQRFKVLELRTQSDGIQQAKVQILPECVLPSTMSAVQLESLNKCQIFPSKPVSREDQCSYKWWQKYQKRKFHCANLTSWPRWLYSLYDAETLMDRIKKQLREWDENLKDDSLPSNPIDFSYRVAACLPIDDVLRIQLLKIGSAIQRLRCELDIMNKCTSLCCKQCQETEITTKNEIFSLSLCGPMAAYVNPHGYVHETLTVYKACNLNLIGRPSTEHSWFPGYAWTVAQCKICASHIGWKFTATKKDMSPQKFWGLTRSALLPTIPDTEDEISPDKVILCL
Chain of Protein cereblon/DNA damage-binding protein 1 (Q16531 whole entry, further chain): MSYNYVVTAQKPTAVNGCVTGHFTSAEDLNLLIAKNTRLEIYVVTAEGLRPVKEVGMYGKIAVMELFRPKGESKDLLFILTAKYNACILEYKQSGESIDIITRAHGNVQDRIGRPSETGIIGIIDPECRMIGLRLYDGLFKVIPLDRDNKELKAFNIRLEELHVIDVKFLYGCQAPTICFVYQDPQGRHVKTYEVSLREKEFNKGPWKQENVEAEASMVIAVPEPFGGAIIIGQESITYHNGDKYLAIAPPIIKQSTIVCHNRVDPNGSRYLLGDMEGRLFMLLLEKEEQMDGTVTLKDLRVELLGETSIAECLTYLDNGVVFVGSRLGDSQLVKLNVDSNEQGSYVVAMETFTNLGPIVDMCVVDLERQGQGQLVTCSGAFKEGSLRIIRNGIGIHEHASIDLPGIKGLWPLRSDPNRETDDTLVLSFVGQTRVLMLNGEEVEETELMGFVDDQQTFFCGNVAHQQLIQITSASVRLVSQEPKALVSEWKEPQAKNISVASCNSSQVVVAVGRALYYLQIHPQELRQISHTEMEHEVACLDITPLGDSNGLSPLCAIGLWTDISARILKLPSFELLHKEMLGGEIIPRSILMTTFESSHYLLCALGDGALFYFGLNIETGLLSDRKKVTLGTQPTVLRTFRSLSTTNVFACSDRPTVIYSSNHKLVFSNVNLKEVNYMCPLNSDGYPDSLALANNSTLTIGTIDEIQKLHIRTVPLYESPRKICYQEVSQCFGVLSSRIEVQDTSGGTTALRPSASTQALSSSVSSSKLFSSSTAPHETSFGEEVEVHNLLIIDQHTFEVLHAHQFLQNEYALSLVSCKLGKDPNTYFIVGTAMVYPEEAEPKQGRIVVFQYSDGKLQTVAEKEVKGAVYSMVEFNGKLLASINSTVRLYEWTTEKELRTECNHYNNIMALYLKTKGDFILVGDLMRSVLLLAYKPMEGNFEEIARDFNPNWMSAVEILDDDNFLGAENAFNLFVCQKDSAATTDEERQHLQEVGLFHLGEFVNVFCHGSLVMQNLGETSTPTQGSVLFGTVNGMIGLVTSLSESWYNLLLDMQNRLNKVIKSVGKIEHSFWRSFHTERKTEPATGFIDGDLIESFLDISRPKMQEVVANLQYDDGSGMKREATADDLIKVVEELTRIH
In data set [14] the target is T1, Tyrosine-protein kinase Lck. Kind of data set: Induction of LCK degradation in human KOPT-K1 cells after 4 hrs by immunoblotting analysis. It counts as cell-based.
Target sequence in this assay (P06239 whole entry): as the sequence (P06239 whole entry) above

Chain of Eukaryotic peptide chain release factor GTP-binding subunit ERF3A (Homo sapiens) (P15170 whole entry): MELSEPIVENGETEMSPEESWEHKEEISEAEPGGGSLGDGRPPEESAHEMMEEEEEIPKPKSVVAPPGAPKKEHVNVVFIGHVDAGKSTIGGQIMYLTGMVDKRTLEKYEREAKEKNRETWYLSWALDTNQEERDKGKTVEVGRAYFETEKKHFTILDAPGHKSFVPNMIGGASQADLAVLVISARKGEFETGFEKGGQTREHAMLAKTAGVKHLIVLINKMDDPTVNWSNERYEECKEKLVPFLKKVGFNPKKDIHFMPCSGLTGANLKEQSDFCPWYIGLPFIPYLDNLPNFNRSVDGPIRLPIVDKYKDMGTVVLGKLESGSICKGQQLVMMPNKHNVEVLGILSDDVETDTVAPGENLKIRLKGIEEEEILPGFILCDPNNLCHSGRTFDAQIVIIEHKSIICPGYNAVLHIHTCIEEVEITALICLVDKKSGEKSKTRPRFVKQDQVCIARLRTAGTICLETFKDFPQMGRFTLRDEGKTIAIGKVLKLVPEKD
Chain of Casein kinase I isoform alpha (Homo sapiens) (P48729 2-337 limits assumed): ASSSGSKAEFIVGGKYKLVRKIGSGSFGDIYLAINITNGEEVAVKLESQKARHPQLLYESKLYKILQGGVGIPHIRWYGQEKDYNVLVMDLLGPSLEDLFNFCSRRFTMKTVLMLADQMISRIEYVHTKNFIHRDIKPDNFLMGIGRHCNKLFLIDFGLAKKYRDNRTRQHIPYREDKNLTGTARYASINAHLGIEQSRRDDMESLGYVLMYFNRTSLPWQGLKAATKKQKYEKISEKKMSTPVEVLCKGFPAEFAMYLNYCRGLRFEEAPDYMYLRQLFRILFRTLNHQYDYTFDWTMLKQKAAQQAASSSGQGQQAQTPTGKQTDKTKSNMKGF
Chain of DNA-binding protein Ikaros (Homo sapiens) (Q13422 whole entry): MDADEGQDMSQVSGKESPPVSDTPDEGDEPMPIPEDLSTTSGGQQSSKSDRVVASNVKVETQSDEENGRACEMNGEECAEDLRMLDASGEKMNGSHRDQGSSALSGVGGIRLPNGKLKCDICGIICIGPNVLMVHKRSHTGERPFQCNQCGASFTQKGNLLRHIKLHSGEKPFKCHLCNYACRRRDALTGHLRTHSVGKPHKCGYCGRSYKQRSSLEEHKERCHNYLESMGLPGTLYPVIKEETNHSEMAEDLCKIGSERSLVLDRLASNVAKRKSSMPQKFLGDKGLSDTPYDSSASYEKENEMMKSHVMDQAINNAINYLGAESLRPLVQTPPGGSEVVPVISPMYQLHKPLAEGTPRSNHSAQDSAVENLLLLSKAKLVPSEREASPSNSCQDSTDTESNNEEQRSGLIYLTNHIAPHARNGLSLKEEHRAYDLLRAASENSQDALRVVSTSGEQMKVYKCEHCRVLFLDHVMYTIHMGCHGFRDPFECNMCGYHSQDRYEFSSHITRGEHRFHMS

Take `O=C1CCN(c2ccc(N3CCNCC3)cc2)C(=O)N1`: the result in [1] was inactive.

The term half-life denotes how long it takes for the measured level to halve. For the molecule `Cc1nc(Nc2ncc(C(=O)Nc3c(C)cccc3Cl)s2)cc(N2CCN(CCO)CC2)n1.O` [DASATINIB], the half-life in data set [2] was 0.82 h.

The term Emax denotes the greatest response seen or fitted, relative to the assay's reference. With `Cc1nc(Nc2ncc(C(=O)Nc3c(C)cccc3Cl)s2)cc(N2CCN(CCCC(=O)N3CCN(c4ccc(N5CCC(=O)NC5=O)cc4)CC3)CC2)n1`, the Emax in [3] amounted to 98.4%. Also, the outcome in data set [4], in data set [6] and in [9] was inactive. The permeability result in data set [5] is “Impermeable”. In addition, the CC50 in data set [7] was 37 nM. Moreover, the Stability result in data set [8] is reported as “Unstable”.

Usually DC50 stands for the midpoint of the concentration-degradation curve. A higher DC50 goes with degradation only at high concentration. Molecule `Cc1nc(Nc2ncc(C(=O)Nc3c(C)cccc3Cl)s2)cc(N2CCN(CCCC(=O)N3CCN(c4ccc(C5CCC(=O)NC5=O)cc4)CC3)CC2)n1` (stereo not drawn) had a DC50 in data set [10] of 8 nM. In data set [5], the permeability result is “Impermeable”. For the same molecule, the CC50 in data set [7] worked out at 0.005 nM. The Stability entry in data set [8] is on record as “Unstable”.

In general, IC50 refers to the midpoint of a concentration-inhibition curve. Lower therefore signals greater potency. As to `Cc1nc(Nc2ncc(C(=O)Nc3c(C)cccc3Cl)s2)cc(N2CCN(CCCNC(=O)COc3cccc4c3C(=O)N(C3CCC(=O)NC3=O)C4=O)CC2)n1` (stereo not drawn), half-maximal degradation in data set [10] (DC50) was put at 13 nM. The outcome in data set [11] was inactive. Further, the permeability result in [5] is listed as “Impermeable”. Further, the T1/2 in data set [12] came out at 13 h. Moreover, the CC50 in [1] came out at 10 nM; in data set [7], 8 nM. Also, in data set [8], the Stability entry is recorded as “Unstable”. In data set [13], this molecule registered a concentration for half-maximal inhibition (IC50) of 1030 nM.

On to `O=C(O)COc1ccc(N2CCC(=O)NC2=O)cc1`, for which the result in data set [1] was inactive.

Regarding `Cc1nc(Nc2ncc(C(=O)Nc3c(C)cccc3Cl)s2)cc(N2CCN(CCCNC(=O)COc3ccc(N4CCC(=O)NC4=O)cc3)CC2)n1`, the maximum response (Emax) in data set [3] was 66%. Also, the outcome in [4], in data set [6] and in data set [9] was inactive. The results for the 50% degradation concentration (DC50) in data set [10] and in data set [14] were 15 nM and 8 nM, respectively. In data set [5], the permeability entry is “Impermeable”. For the same molecule, in data set [12], the T1/2 is greater than 48 h. Also, the CC50 in data set [1] came to 0.005 nM; in [7] it was 28 nM. Besides, the Stability result in data set [8] was “Unstable”.

`Cc1nc(Nc2ncc(C(=O)Nc3c(C)cccc3Cl)s2)cc(N2CCN(CCCNC(=O)COc3ccc(C4CCC(=O)NC4=O)cc3)CC2)n1` (stereo not drawn): the DC50 in [10] was found to be 6 nM. Also, the permeability result in data set [5] is recorded as “Impermeable”. Besides, the T1/2 in [12] was greater than 48 h. For the same molecule, the CC50 in data set [7] amounted to 0.24 nM. The Stability result in data set [8] is on record as “Unstable”.
